The source made the active and inactive calls. The rule behind the calls is not given here.
Tests used:
[1] = system: Human immunodeficiency virus 1; test: Antiviral activity against HIV1 3B replication in human CEM cells assessed as inhibition of virus-induced syncytium formation after 4 days; conditions: Human immunodeficiency virus 1, 3B, CCRF-CEM, 96 h
[2] = target: Human immunodeficiency virus type 1 reverse transcriptase (Human immunodeficiency virus 1) (UniProt Q72547); test: Inhibition of HIV1 reverse transcriptase at 100 ug/ml after 1 hr by microtiter plate ELISA
Outline: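 Nonradioactive kit ELISA. HIV-1 RT, template/primer and biotin- and DIG-labelled dNTPs were incubated in lysis buffer with or without inhibitor for 1 h at 37 °C. Product was captured on streptavidin and detected with anti-DIG-peroxidase and ABTS substrate. Absorbance at 405 nm is proportional to RT activity.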

[3] = Selectivity index, ratio of CC50 for human CEM cells to EC50 for HIV1 3B; format: toxicity, cell-based, CCRF-CEM; conditions: read-out: Ratio CC50/EC50
[4] = system: Human immunodeficiency virus 2; test: Antiviral activity against HIV2 ROD replication in human MT4 cells assessed as inhibition of virus-induced cytopathic effect at subtoxic concentration after 5 days by tetrazolium-based colorimetric assay; format: functional, organism-based
[5] = Cytotoxicity against human MT4 cells by MTT assay; format: cell-based
Outline: (§1)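 CC50 was measured in parallel with the antiviral assays. It is the compound concentration that reduced by 50% the number of viable cells in mock-infected MT-4 or CEM cultures.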

[6] = system: Human immunodeficiency virus 2; test: Antiviral activity against HIV2 ROD replication in human CEM cells assessed as inhibition of virus-induced syncytium formation at subtoxic concentration after 4 days; conditions: CCRF-CEM
[7] = system: Human immunodeficiency virus 1; test: Antiviral activity against HIV1 3B replication in human MT4 cells assessed as inhibition of virus-induced cytopathic effect after 5 days by tetrazolium-based colorimetric assay; format: functional, organism-based; conditions: Human immunodeficiency virus 1, 3B, MT4, 120 h
[8] = Cytotoxicity against human CEM cells by MTT assay; format: cell-based; conditions: CEM cells (CCRF-CEM)
Outline: as §1

[9] = Selectivity index, ratio of CC50 for human MT4 cells to EC50 for HIV1 3B; format: toxicity, cell-based; conditions: read-out: Ratio CC50/EC50
Outline: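 Selectivity index is CC50/EC50. CC50 comes from the viable-cell count in mock-infected MT-4 cells.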

With `O=C1CSC(c2c(Br)cccc2Br)N1c1ccccn1` (centres undefined) as the compound, how does the EC50 [1] read?
The EC50 was 0.27 µM.

What about the inhibition [2] of the same compound?
The inhibition was 85.2%.

And the selectivity ratio [3]?
Its selectivity ratio is 66.

And the Activity [4]?
Its Activity is “inactive”.

What about the CC50 [5] of the same compound?
The CC50 was 13.1 µM.

And the Activity [6]?
Its Activity is “inactive”.

What about the EC50 [7] of the same compound?
The EC50 was 0.22 µM.

And the CC50 [8]?
Its CC50 is 17.1 µM.

And the selectivity ratio [9]?
Its selectivity ratio is 60.

Which results are given for `Cc1cc(-c2ccccc2)nc(N2C(=O)CSC2c2c(Br)cccc2Br)n1` (centres undefined)?
inhibition [2]: 17.8%; Activity [4]: inactive; CC50 [5]: 184 µM; Activity [6]: inactive; EC50 [7]: > 8.65 µM; selectivity ratio [9]: < 21

What does the source list for `Cc1ccnc2c1NC(=O)c1cccnc1N2C1CC1` [NEVIRAPINE]?
EC50 [1]: 0.01 µM; selectivity ratio [3]: > 370; Activity [4]: inactive; CC50 [5]: > 50 µM; Activity [6]: inactive; EC50 [7]: 0.05 µM; CC50 [8]: > 4 µM; selectivity ratio [9]: > 1000

With `Cc1cc(C)nc(N2C(=O)CSC2c2c(Br)cccc2Br)n1` (centres undefined) as the compound, how does the inhibition [2] read?
The inhibition was 100%.

What does the source list for `Clc1cccc(Cl)c1C1SCc2nc3ccccc3n21` (centres undefined)?
Activity [4]: inactive; Activity [6]: inactive; selectivity ratio [9]: 16

What does the source list for `O=C1CSC(c2c(Br)cccc2Br)N1Cc1cccs1` (centres undefined)?
EC50 [1]: 0.6 µM; inhibition [2]: 84.3%; selectivity ratio [3]: 59; Activity [4]: inactive; CC50 [5]: 34.6 µM; Activity [6]: inactive; EC50 [7]: 0.58 µM; CC50 [8]: 35.6 µM; selectivity ratio [9]: 59

With `Cc1ccnc(N2C(=O)CSC2c2c(Br)cccc2Br)n1` (centres undefined) as the compound, how does the EC50 [1] read?
The EC50 was 0.04 µM.

What about the inhibition [2] of the same compound?
Its inhibition is 100%.

And the selectivity ratio [3]?
The selectivity ratio was 930.

And the Activity [4]?
Its Activity is “inactive”.

What about the CC50 [5] of the same compound?
The CC50 was 33.9 µM.

And the Activity [6]?
Its Activity is “inactive”.

And the EC50 [7]?
The EC50 was 0.04 µM.

And the CC50 [8]?
The CC50 was 36.3 µM.

And the selectivity ratio [9]?
Its selectivity ratio is 757.

For `O=C1CSC(c2c(Br)cccc2Br)N1c1ncccn1` (centres undefined), which EC50 [1] is on record?
The EC50 was 0.23 µM.

And the inhibition [2]?
The inhibition was 100%.

What about the selectivity ratio [3] of the same compound?
The selectivity ratio was 769.

What about the Activity [4] of the same compound?
Its Activity is “inactive”.

And the CC50 [5]?
Its CC50 is 172 µM.

And the Activity [6]?
Its Activity is “inactive”.

What about the EC50 [7] of the same compound?
The EC50 was 0.24 µM.

What about the CC50 [8] of the same compound?
Its CC50 is 179 µM.

And the selectivity ratio [9]?
Its selectivity ratio is 687.

Which results are given for `Cc1cc(C(F)(F)F)nc(N2C(=O)CSC2c2c(Br)cccc2Br)n1` (centres undefined)?
EC50 [1]: 0.36 µM; inhibition [2]: 85.4%; selectivity ratio [3]: 161; Activity [4]: inactive; CC50 [5]: 32.6 µM; Activity [6]: inactive; EC50 [7]: 0.32 µM; CC50 [8]: 59.3 µM; selectivity ratio [9]: 99

Which selectivity ratio [3] does the source give for `Fc1cccc(F)c1C1SCc2nc3ccccc3n21` (centres undefined) [THIAZOLOBENZIMIDAZOLE] here?
Its selectivity ratio is 45.

What about the Activity [4] of the same compound?
The Activity was “inactive”.

And the Activity [6]?
The Activity was “inactive”.

What about the selectivity ratio [9] of the same compound?
The selectivity ratio was 54.5.

For `O=C1CSC(c2c(Br)cccc2Br)N1c1cccc(C(F)(F)F)n1` (centres undefined), which EC50 [1] is on record?
The EC50 was 3.96 µM.

And the inhibition [2]?
The inhibition was 23.9%.

And the selectivity ratio [3]?
Its selectivity ratio is 8.

And the Activity [4]?
Its Activity is “inactive”.

What about the CC50 [5] of the same compound?
Its CC50 is 30 µM.

What about the Activity [6] of the same compound?
The Activity was “inactive”.

What about the EC50 [7] of the same compound?
The EC50 was 4.56 µM.

And the CC50 [8]?
The CC50 was 29.8 µM.

And the selectivity ratio [9]?
Its selectivity ratio is 7.

What does the source list for `Cc1nc(N2C(=O)CSC2c2c(Br)cccc2Br)ccc1Br` (centres undefined)?
EC50 [1]: 1.83 µM; inhibition [2]: 61.4%; selectivity ratio [3]: 53; Activity [4]: inactive; CC50 [5]: 98 µM; Activity [6]: inactive; EC50 [7]: 1.03 µM; CC50 [8]: 98 µM; selectivity ratio [9]: 96

Which EC50 [1] does the source give for `Cc1cc(N2C(=O)CSC2c2c(Br)cccc2Br)nc(C)n1` (centres undefined) here?
Its EC50 is 4.67 µM.

What about the inhibition [2] of the same compound?
Its inhibition is 66.4%.

What about the selectivity ratio [3] of the same compound?
Its selectivity ratio is 7.

What about the Activity [4] of the same compound?
Its Activity is “inactive”.

And the CC50 [5]?
The CC50 was 33.4 µM.

And the Activity [6]?
The Activity was “inactive”.

What about the EC50 [7] of the same compound?
Its EC50 is 5.21 µM.

What about the CC50 [8] of the same compound?
The CC50 was 33.5 µM.

What about the selectivity ratio [9] of the same compound?
The selectivity ratio was 6.

With `Cc1nc(N2C(=O)CSC2c2c(Br)cccc2Br)nc(C)c1C` (centres undefined) as the compound, how does the EC50 [1] read?
The EC50 was 0.06 µM.

And the inhibition [2]?
Its inhibition is 100%.

What about the selectivity ratio [3] of the same compound?
The selectivity ratio was greater than 5020.

What about the Activity [4] of the same compound?
Its Activity is “inactive”.

And the CC50 [5]?
The CC50 was 227 µM.

And the Activity [6]?
The Activity was “inactive”.

What about the EC50 [7] of the same compound?
Its EC50 is 0.06 µM.

And the CC50 [8]?
Its CC50 is greater than 273 µM.

What about the selectivity ratio [9] of the same compound?
Its selectivity ratio is 3720.

What does the source list for `Cc1cccc(N2C(=O)CSC2c2c(Br)cccc2Br)n1` (centres undefined)?
EC50 [1]: 0.08 µM; inhibition [2]: 79.5%; selectivity ratio [3]: 2950; Activity [4]: inactive; CC50 [5]: 233 µM; Activity [6]: inactive; EC50 [7]: 0.09 µM; CC50 [8]: 233 µM; selectivity ratio [9]: 2660

For `O=C1CSC(c2c(Br)cccc2Br)N1Cc1ccco1` (centres undefined), which EC50 [1] is on record?
The EC50 was 0.18 µM.

What about the inhibition [2] of the same compound?
The inhibition was 99%.

What about the selectivity ratio [3] of the same compound?
Its selectivity ratio is 200.

And the Activity [4]?
Its Activity is “inactive”.

And the CC50 [5]?
Its CC50 is 36.4 µM.

What about the Activity [6] of the same compound?
The Activity was “inactive”.

What about the EC50 [7] of the same compound?
The EC50 was 0.21 µM.

What about the CC50 [8] of the same compound?
Its CC50 is 36.6 µM.

What about the selectivity ratio [9] of the same compound?
The selectivity ratio was 171.

For `O=C1CSC(c2c(Br)cccc2Br)N1Cc1ccccn1` (centres undefined), which EC50 [1] is on record?
The EC50 was 0.63 µM.

What about the inhibition [2] of the same compound?
The inhibition was 97.6%.

And the selectivity ratio [3]?
Its selectivity ratio is 283.

What about the Activity [4] of the same compound?
Its Activity is “inactive”.

What about the CC50 [5] of the same compound?
The CC50 was 174 µM.

What about the Activity [6] of the same compound?
Its Activity is “inactive”.

What about the EC50 [7] of the same compound?
The EC50 was 0.84 µM.

And the CC50 [8]?
Its CC50 is 117 µM.

What about the selectivity ratio [9] of the same compound?
Its selectivity ratio is 209.

Which EC50 [1] does the source give for `O=C1CSC(c2c(Br)cccc2Br)N1c1nccs1` (centres undefined) here?
Its EC50 is 0.56 µM.

What about the inhibition [2] of the same compound?
The inhibition was 69.5%.

What about the selectivity ratio [3] of the same compound?
Its selectivity ratio is 194.

And the Activity [4]?
Its Activity is “inactive”.

What about the CC50 [5] of the same compound?
Its CC50 is 109 µM.

What about the Activity [6] of the same compound?
Its Activity is “inactive”.

What about the EC50 [7] of the same compound?
Its EC50 is 0.5 µM.

What about the CC50 [8] of the same compound?
The CC50 was 109 µM.

What about the selectivity ratio [9] of the same compound?
The selectivity ratio was 218.

Source: ChEMBL document CHEMBL1154440, “Design and synthesis of 2-(2,6-dibromophenyl)-3-heteroaryl-1,3-thiazolidin-4-ones as anti-HIV agents” (Eur J Med Chem, 2008)
